The values that follow come from ChEMBL document CHEMBL1157438, “Maleimide and maleic anhydride derivatives from the mycelia of Antrodia cinnamomea and their nitric oxide inhibitory activities in macrophages” (2008).

The subject of test [1] is RAW264.7. Briefly: Cell viability of LPS-stimulated mouse RAW264.7 cells after 24 hrs by MTT assay. The format is functional. Details: concentration or dose not given beside the values. An outline of the steps:
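Cells cultured as for the nitrite assay (DMEM/10% FBS, medium renewed at 24 h) and exposed to compounds at 0–20 µg/mL plus LPS 1 µg/mL for 24 h. MTT (5 mg/mL stock in PBS, 10 µL per 100 µL culture) added for 4 h at 37 °C, formazan dissolved in DMSO, read at 550 nm; untreated cells set as 100%. Mean ± SD, three experiments in triplicate.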
Background: Tetrazolium assays rely on reduction of a dye to a coloured formazan, in cell work by metabolically active cells.

For test [2], the system named is RAW264.7. Briefly: Antiinflammatory activity in mouse RAW264.7 cells assessed as inhibition of LPS-induced NO production by measuring nitrite level after 24 hrs. The format is functional. Summed up:
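RAW264.7 cells in DMEM with 10% heat-inactivated FBS, 37 °C, 5% CO2, 96-well; medium renewed after 24 h, then compounds (0, 1, 5, 10 or 20 µg/mL) added with LPS 1 µg/mL for 24 h. Supernatant mixed 1:1 with Griess reagent, 10 min room temperature, nitrite read at 540 nm. Mean ± SD of three experiments, each in triplicate.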

For the compound `CC(C)=CCOc1ccc(C2=C(CC(C)C)C(=O)NC2=O)cc1`, the results for the Activity in test [1] and in test [2] were 69.1% and 10.6 µM, respectively.
Regarding `CC(C)CC1=C(c2ccc(O)cc2)C(=O)OC1=O` [ANTROCINNAMOMIN C], the Activity in test [1] came to 76.3%; in test [2], 21.8 µM.
Turning to `CC(C)=CCOc1ccc(C2=C(CC(C)C)C(=O)N(O)C2=O)cc1`, the results for the Activity in test [1] and in test [2] were 86.8% and 18.3 µM, respectively.
`CC(C)=CCOc1ccc(C2=C(CC(C)C)C(=O)OC2=O)cc1`: the Activity was determined as 67.9% in test [1] and 20.8 µM in test [2].
The matching figures for `CC(C)CC1=C(c2ccc(O)cc2)C(=O)N(O)C1=O` [ANTROCINNAMOMIN B]: 82.2% and 18 µM.
Take `CC(=O)ON1C(=O)C(CC(C)C)=C(c2ccc(OCC=C(C)C)cc2)C1=O` [ANTROCINNAMOMINS A]: the Activity is 91.1% in test [1] and 12.5 µM in test [2].
In the same order, the values of `CC(C)=CCOc1ccc(C2=C(CC(C)C)C(O)OC2=O)cc1` (centres undefined) [ANTROCINNAMOMIN D] are 88.2% and 20 µM.
